{"source": "paper PMC6884402", "about": "(ACS infectious diseases, 2018)", "key": {"[1]": {"tested_on": "virulent Type I RH strain of T. gondii that expresses luciferase", "test": "In vivo efficacy against acute toxoplasmosis in mice", "design": "species or system Toxoplasma gondii", "details": "5 mg/kg orally for 5 days; for survival of infected mice: CF-1 mice, 4 per group; for luminescence from infection: at day 13 / prior to euthanasia"}, "[2]": {"details": "rats, orally at 5 mk/kg; cited from earlier work"}, "[3]": {"tested_on": "Plasmodium", "details": "single dose of 1 mg/kg; cited from earlier work"}, "[4]": {"tested_on": "N. caninum", "details": "10mg/kg dose; cited from earlier work"}, "[5]": {"tested_on": "human cyt bc1", "details": "cited from earlier work"}, "[6]": {"tested_on": "S. cerevisiae cyt bc1", "details": "cited from earlier work"}, "[7]": {"details": "cited from earlier work"}, "[8]": {"tested_on": "RH strain of T. gondii expressing β-galactosidase (wild type cyt b)", "test": "72h T. gondii tachyzoite proliferation assay", "assay_type": "cell-based", "details": "Toxoplasma gondii, read-out: T. gondii EC50"}, "[9]": {"tested_on": "Dd2 P. falciparum strain", "test": "72h P. falciparum blood stage proliferation assay", "assay_type": "cell-based", "details": "Plasmodium falciparum, DD2, 72 h, read-out: Dd2 EC50 (P. falciparum)", "procedure,_shortened": "(§1)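 Dd2 or I22L clone (I22L selected from Dd2 under quinolone pressure) blood stages in 2-fold dilution series, in triplicate. Final hematocrit 2% (v/v), starting parasitemia 0.2%. Incubated 72 h at 37°C under 5% CO2/5% O2/90% N2. SYBR Green I dye-detergent added for 1 h at room temperature in the dark, then fluorescence read. EC50 is the mean of ≥3 experiments. […]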"}, "[10]": {"tested_on": "T. gondii RH strain with T222P substitution in the cyt b Qi site", "test": "T. gondii T222P strain proliferation assay", "assay_type": "cell-based, Toxoplasma gondii", "procedure,_shortened": "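Compounds were DMSO-diluted (≤0.5% final) over human foreskin fibroblast monolayers. Wild-type or Thr222Pro RH tachyzoites (4000/well) expressing gfp and β-galactosidase were added; the mutant came from chemical mutagenesis plus selection. After 72 h at 37°C, 5% CO2, cells were lysed and chlorophenol red β-galactopyranoside added for 4 h, read spectrophotometrically. Each run ≥3 times in quadruplicate. Resistance is the T222P/wild-type EC50 ratio.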"}, "[11]": {"tested_on": "P. falciparum Dd2 strain with I22L substitution in cytochrome b", "test": "P. falciparum I22L strain proliferation assay", "assay_type": "cell-based, Plasmodium falciparum", "procedure,_shortened": "as §1"}}, "note": "pEC50: −log10 of the molar value. “Also recorded” adds a separate entry of the source."}
{"smiles": "Cc1[nH]c2cc(F)cc(F)c2c(=O)c1-c1ccc(Oc2ccc(OC(F)(F)F)cc2)cc1", "note": "[Compound 8B]", "values": [{"measurement": "T. gondii DNA in brain (quantitative real-time PCR)", "setting": "[1]", "result": "not detected"}, {"measurement": "T. gondii DNA in spleen (quantitative real-time PCR)", "setting": "[1]", "result": "not detected"}, {"measurement": "survival of infected mice", "setting": "[1]", "result": "survived until day 32; also recorded: all mice survived"}, {"measurement": "survival of infected mice", "setting": "[1]; listed as ELQ-400", "result": "alive at the completion of the experiment"}, {"measurement": "T. gondii DNA in brain (quantitative real-time PCR)", "setting": "[1]; listed as ELQ-400", "result": "did not have infection detectable by PCR"}, {"measurement": "T. gondii DNA in spleen (quantitative real-time PCR)", "setting": "[1]; listed as ELQ-400", "result": "none of the mice"}, {"measurement": "maximum concentration", "setting": "[2]", "result": 71.2, "unit": "ng/mL"}, {"measurement": "efficacy in a mouse model of malaria", "setting": "[3]", "result": "curative"}, {"measurement": "efficacy against N. caninum infection", "setting": "[4]", "result": "effective in reducing infection"}, {"measurement": "activity against human cyt bc1", "setting": "[5]", "result": "has activity"}, {"measurement": "site of inhibition in S. cerevisiae cyt b", "setting": "[6]", "result": "inhibit both the Qo and Qi site"}, {"measurement": "toxicity in general cell assays and in vivo efficacy studies", "setting": "[7]", "result": "toxicity was not observed"}]}
{"smiles": "O=C1C(O)=C([C@H]2CC[C@H](c3ccc(Cl)cc3)CC2)C(=O)c2ccccc21", "note": "[ATV, Atovaquone, reference compound]", "values": [{"measurement": "T. gondii DNA in brain (quantitative real-time PCR)", "setting": "[1]", "result": "developed both systemic and brain infection"}, {"measurement": "T. gondii DNA in spleen (quantitative real-time PCR)", "setting": "[1]", "result": "developed both systemic and brain infection"}, {"measurement": "luminescence from infection", "setting": "[1]", "result": "detectable in the 2 surviving mice"}, {"measurement": "activity against human cyt bc1", "setting": "[5]", "result": "has activity"}]}
{"smiles": "CCCCCCCCCCCc1c(C)[nH]c2cc(OC)ccc2c1=O", "note": "[Compound 2C, 7-methoxy-2-methyl-3-undecylquinolin-4(1H)-one]", "values": [{"measurement": "pEC50", "setting": "[8]", "result": 9.43}, {"measurement": "pEC50", "setting": "[9]", "result": 8.74}]}
{"smiles": "COc1cc2[nH]c(C)c(-c3ccc(Oc4ccc(OC(F)(F)F)cc4)cc3)c(=O)c2cc1F", "note": "[Compound 3B]", "values": [{"measurement": "T. gondii DNA in brain (quantitative real-time PCR)", "setting": "[1]", "result": "evidence of brain infection by PCR that was similar to controls"}, {"measurement": "luminescence from infection", "setting": "[1]", "result": "3 of 4 mice did not have luminescence"}, {"measurement": "T. gondii DNA in brain (quantitative real-time PCR)", "setting": "[1]; listed as ELQ-316", "result": "had T. gondii infection in brain tissue"}, {"measurement": "T. gondii DNA in spleen (quantitative real-time PCR)", "setting": "[1]; listed as ELQ-316", "result": "not detected above the limits of detection in the spleen of 3 of 4 mice"}, {"measurement": "resistance caused by T222P substitution in T. gondii", "setting": "[10]", "result": "causes resistance"}, {"measurement": "activity against human cyt bc1", "setting": "[5]", "result": "do not inhibit"}, {"measurement": "activity against yeast (S. cerevisiae) cyt bc1", "setting": "[6]", "result": "do not inhibit"}]}
{"smiles": "Cc1[nH]c2ccccc2c(=O)c1-c1ccc(Oc2ccc(OC(F)(F)F)cc2)cc1", "note": "[Compound 1B]", "values": [{"measurement": "activity against human cyt bc1", "setting": "[5]", "result": "has activity"}, {"measurement": "activity against yeast (S. cerevisiae) cyt bc1", "setting": "[6]", "result": "has activity"}]}
{"smiles": "COc1cc2[nH]c(C)c(-c3ccc(Oc4ccc(OC(F)(F)F)cc4)cc3)c(=O)c2cc1Cl", "note": "[Compound 4B]", "values": [{"measurement": "resistance caused by I22L substitution in P. falciparum", "setting": "[11]", "result": "causes resistance"}, {"measurement": "resistance caused by T222P substitution in T. gondii", "setting": "[10]", "result": "causes resistance"}, {"measurement": "activity against human cyt bc1", "setting": "[5]", "result": "do not inhibit"}, {"measurement": "activity against yeast (S. cerevisiae) cyt bc1", "setting": "[6]", "result": "do not inhibit"}]}
{"smiles": "COc1ccc2c(=O)c(-c3ccc(Oc4ccc(OC(F)(F)F)cc4)cc3)c(C)[nH]c2c1", "note": "[Compound 2B]", "values": [{"measurement": "resistance caused by T222P substitution in T. gondii", "setting": "[10]", "result": "causes resistance"}, {"measurement": "activity against human cyt bc1", "setting": "[5]", "result": "do not inhibit"}, {"measurement": "activity against yeast (S. cerevisiae) cyt bc1", "setting": "[6]", "result": "do not inhibit"}]}
